According to ChEMBL document CHEMBL4602735, “Discovery of (1H-Pyrazolo[3,4-c]pyridin-5-yl)sulfonamide Analogues as Hepatitis B Virus Capsid Assembly Modulators by Conformation Constraint” (J Med Chem, 2020):

Key:
[1] = Solubility in pH 5.8 phosphate buffer at 1 mg at 25 degC by HPLC analysis; type: physicochemical
In short: (§1)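 Solubility determined in water or 0.067 M phosphate buffer at pH 5.8, 6.8 and 7.4. Values are reported in mg/mL; ND means below the detection limit.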

[2] = Stability in 0.1M HCl solution assessed as compound remaining level at 37 degC by HPLC analysis; type: physicochemical; settings: buffer
In short: (§2)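 Prodrug incubated in buffer (0.1 M HCl, pH 5.8, 6.8 or 7.4) at 37 °C; percent of compound remaining determined by HPLC; remaining percentage reported after 3 h, stability meaning no hydrolysis after 2 h.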

[3] = Half life in mouse plasma by HPLC analysis; type: ADME, cell-free
In short: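 Prodrug incubated in plasma at 37 °C, with percent remaining determined by HPLC to derive half-life.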

[4] = Solubility in water at 1 mg at 25 degC by HPLC analysis; type: physicochemical; in short: as §1
[5] = Stability in pH 7.4 buffer assessed as compound hydrolysis level after 2 hrs at 37 degC by HPLC analysis; type: physicochemical; settings: pH 7.4, 2 h; in short: as §2
[6] = Stability in pH 6.8 buffer assessed as compound remaining level at 37 degC by HPLC analysis; type: physicochemical; in short: as §2
[7] = Solubility in pH 6.8 phosphate buffer at 1 mg at 25 degC by HPLC analysis; type: physicochemical; settings: BLD = below limit of detection; in short: as §1

solubility [1]: 290 µg/mL | Stability [2]: Stable | half-life [3]: 47.2 min | solubility [4]: 1510 µg/mL | Stability [5]: Stable | Stability [6]: Unstable | solubility [7]: Bld
SMILES: Cc1cc(Nc2nn(C3CC3)c3cnc(S(=O)(=O)N4CCC(OC(=O)CN(C)C)CC4)cc23)ccc1F.O=C(O)C(F)(F)F
